According to ChEMBL document CHEMBL4152319, “5-Hydroxypyrido[2,3-b]pyrazin-6(5H)-one derivatives as novel dual inhibitors of HIV-1 reverse transcriptase-associated ribonuclease H and integrase” (Eur J Med Chem, 2018):

How the values were obtained:
[1] = molecular target: Human immunodeficiency virus type 1 reverse transcriptase (Human immunodeficiency virus 1, UniProt Q72547); test: Inhibition of HIV-1 BH10 reverse transcriptase RNase H activity expressed in Escherichia coli using [32P]-labeled template primer 31Trna/21P as substrate pretreated for 5 mins followed by substrate addition by polyacrylamide gel electrophoresis method
How it was run: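 Wild-type HIV-1 BH10 RT (20-40 nM) was preincubated with compound for 5 min at 37 °C in 50 mM Tris-HCl pH 8.0, 50 mM NaCl, 5 mM MgCl2, 5% DMSO. Reaction was started with 25 nM 5'-32P-labeled 31Trna/21P and run 20 s at 37 °C. Cleavage products were resolved on denaturing PAGE and quantified by phosphorimaging. IC50 came from dose-response curves over 0.2-100 μM.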

[2] = system: Human immunodeficiency virus 1; test: Antiviral activity against Human immunodeficiency virus 1 3B infected in MT4 cells assessed as protection against virus-induced cytopathic effect measured 5 days post infection by MTT assay; type: functional, organism-based; settings: MT4, 120 h
How it was run: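 MT-4 cells resuspended at 6×10^5 cells/mL, infected with HIV-1 IIIB at 100-300 CCID50. Serial five-fold compound dilutions were run in triplicate wells. Viability was read by MTT reduction at 540 and 690 nm five days after infection, using the median OD of two or three wells. EC50 is the concentration giving 50% protection from viral cytopathicity.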

[3] = system: Human immunodeficiency virus 1; test: Selectivity ratio of IC50 for HIV-1 BH10 reverse transcriptase RNase H activity to IC50 for recombinant HIV1 integrase strand transfer activity
How it was run: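 Ratio of RNase H IC50 to IN IC50. The RNase H IC50 came from the gel-based cleavage assay. The IN IC50 came from an ELISA strand-transfer assay: biotinylated LTR U5 donor DNA on streptavidin plates, full-length recombinant IN added, compound for 5 min at room temperature, then target DNA for 30 min at 37 °C. Products were detected with HRP antibody, TMB and A450.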

[4] = molecular target: Human immunodeficiency virus type 1 integrase (Human immunodeficiency virus 1, UniProt Q7ZJM1); test: Inhibition of recombinant HIV1 integrase strand transfer activity using biotin-labeled double-stranded HIV-1 LTR U5 donor DNA substrate pretreated for 5 mins followed by substrate addition and measured after 30 mins by ELISA
Chain of Human immunodeficiency virus type 1 integrase (Q7ZJM1 whole entry): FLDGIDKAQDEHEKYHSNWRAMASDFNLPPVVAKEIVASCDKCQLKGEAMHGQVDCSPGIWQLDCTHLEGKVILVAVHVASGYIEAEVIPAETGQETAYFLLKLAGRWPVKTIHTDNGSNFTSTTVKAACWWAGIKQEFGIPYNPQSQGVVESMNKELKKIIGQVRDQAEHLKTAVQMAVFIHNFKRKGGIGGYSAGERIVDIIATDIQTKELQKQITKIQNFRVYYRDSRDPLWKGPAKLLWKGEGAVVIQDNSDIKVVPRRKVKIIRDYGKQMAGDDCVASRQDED

[5] = Cytotoxicity against human MT4 cells after 5 days by MTT assay; type: cell-based
How it was run: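 Mock-infected MT-4 cells at 6×10^5 cells/mL were set up in triplicate wells alongside the infected series, with serial five-fold compound dilutions. Viability was measured by MTT at 540 and 690 nm after five days, using the median OD of two or three wells. CC50 is the concentration reducing viability of mock-infected cells by 50%.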

SMILES	IC50 [1] [µM]	Ratio IC50 [3]	IC50 [4] [µM]	EC50 [2] [µM]	CC50 at 120 h [5] [µM]
COC(=O)c1c(Nc2cccc3ccccc23)c2nccnc2n(O)c1=O	4.3		> 25	> 1.38	1.38
COC(=O)c1c(Nc2ccc(-c3ccccc3)cc2)c2nccnc2n(O)c1=O	5.25		> 25	> 7	7
COC(=O)c1c(Nc2ccc(-c3ccc(C#N)cc3)cc2)c2nccnc2n(O)c1=O	1.77	1.5	1.18	> 0.34	0.34
COC(=O)c1c(Nc2cccc(-c3cncnc3)c2)c2nccnc2n(O)c1=O	1.85	0.17	10.8	> 5.89	5.89
COC(=O)c1c(Nc2ccc(-c3cccc(C#N)c3)cc2)c2nccnc2n(O)c1=O	13.3		> 25	> 5.68	5.68
Cc1nnc(C(=O)NC(C)(C)c2nc(C(=O)NCc3ccc(F)cc3)c(O)c(=O)n2C)o1				0.0117	> 56.2
CC(C)c1ccc(O)c(=O)c(O)c1 [BETA-THUJAPLICINOL]	2.5				
COC(=O)c1c(Nc2ccc3ccccc3c2)c2nccnc2n(O)c1=O	5.11	0.76	6.74	> 7.15	7.15
COC(=O)c1c(Nc2ccc(-c3cncnc3)cc2)c2nccnc2n(O)c1=O	3.24	2.17	1.49	> 8.04	8.04

Now from value to compound, other results behind:

IC50 [1] [µM]	Ratio IC50 [3]	IC50 [4] [µM]	SMILES	EC50 [2] [µM]	CC50 at 120 h [5] [µM]
4.72	21.4	0.22	COC(=O)c1c(Nc2cccc(-c3ccc(OC)c(OC)c3)c2)c2nccnc2n(O)c1=O	> 1.32	1.32
4.02	16.1	0.25	COC(=O)c1c(Nc2cccc(-c3cccc(C#N)c3)c2)c2nccnc2n(O)c1=O	> 1.16	1.16
5.56	0.24	22.8	COC(=O)c1c(Nc2cccc(-c3ccc(C#N)cc3)c2)c2nccnc2n(O)c1=O	> 1.19	1.19
5.9		> 25	COC(=O)c1c(Nc2ccc(-c3ccc(OC)c(OC)c3)cc2)c2nccnc2n(O)c1=O	> 1.47	1.47
